The record followed here is ChEMBL document CHEMBL1773072, “Diosgenin, a plant-derived sapogenin, exhibits antiviral activity in vitro against hepatitis C virus” (J Nat Prod, 2011).

The source made the active and inactive calls. No cut-off for these calls is given here.

The subject of series [1] is Hepatitis C virus. Briefly: Antiviral activity against Hepatitis C virus infected in human Ava5 cells assessed as decreased NS3 protein level at […] after 72 hrs by Western blotting. The class given is functional, organism-based. As to conditions: Hepacivirus hominis. In short, it runs like this:
(§1)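 Ava5 subgenomic replicon cells (Huh7-derived, HCV genotype 1b NS3–NS5B, neo) are kept in DMEM/10% FBS at 37 °C, 5% CO2 and exposed to compound for 72 h. Cells are washed in PBS and lysed in Tris/NaCl/1% Triton X-100. Lysates are clarified and run on 10% SDS-PAGE, then immunoblotted with anti-NS3; β-actin is the loading control.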
Background: In western blotting, separated proteins are transferred to a membrane and probed.

Series [2] relates to Hepatitis C virus. The series can be described thus: Antiviral activity against Hepatitis C virus infected in human Ava5 cells expressing EG(delta4AB)SEAP reporter gene assessed as decreased NS3 protein level after 72 hrs by Western blotting. Format: functional, organism-based. As to conditions: Hepacivirus hominis. The procedure, abridged:
as §1
For orientation: In a reporter assay the amount or activity of a reporter protein is the signal.

The test system of series [3] is Hepatitis C virus. The series can be described thus: Antiviral activity against Hepatitis C virus infected in human Ava5 cells expressing EG(delta4AB)SEAP reporter gene assessed as decreased viral RNA level after 72 hrs by RTqPCR analysis. Format: functional, organism-based. As to conditions: Hepacivirus hominis. The procedure, abridged: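 Ava5 cells seeded 1.5×10^5/well, incubated overnight, treated with a concentration series for 72 h. Total RNA TRIzol-extracted; HCV genotype 1b RNA quantified by SYBR Green RT-qPCR. Levels expressed relative to untreated cells (100%); triplicate, means ± SD.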

The target in series [4] is Signal transducer and activator of transcription 3 (Homo sapiens) (UniProt P40763). The series can be described thus: Effect on STAT3 protein production in human Ava5 cells after 72 hrs by Western blotting. Format: cell-based. The procedure, abridged: (§2)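 Ava5 cells incubated with a concentration series for 72 h. Whole-cell extracts were Western blotted with antibodies to STAT3 phosphorylated at Tyr705 and to total STAT3, with β-actin as loading control.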
Chain of Signal transducer and activator of transcription 3 (Homo sapiens) (P40763 whole entry): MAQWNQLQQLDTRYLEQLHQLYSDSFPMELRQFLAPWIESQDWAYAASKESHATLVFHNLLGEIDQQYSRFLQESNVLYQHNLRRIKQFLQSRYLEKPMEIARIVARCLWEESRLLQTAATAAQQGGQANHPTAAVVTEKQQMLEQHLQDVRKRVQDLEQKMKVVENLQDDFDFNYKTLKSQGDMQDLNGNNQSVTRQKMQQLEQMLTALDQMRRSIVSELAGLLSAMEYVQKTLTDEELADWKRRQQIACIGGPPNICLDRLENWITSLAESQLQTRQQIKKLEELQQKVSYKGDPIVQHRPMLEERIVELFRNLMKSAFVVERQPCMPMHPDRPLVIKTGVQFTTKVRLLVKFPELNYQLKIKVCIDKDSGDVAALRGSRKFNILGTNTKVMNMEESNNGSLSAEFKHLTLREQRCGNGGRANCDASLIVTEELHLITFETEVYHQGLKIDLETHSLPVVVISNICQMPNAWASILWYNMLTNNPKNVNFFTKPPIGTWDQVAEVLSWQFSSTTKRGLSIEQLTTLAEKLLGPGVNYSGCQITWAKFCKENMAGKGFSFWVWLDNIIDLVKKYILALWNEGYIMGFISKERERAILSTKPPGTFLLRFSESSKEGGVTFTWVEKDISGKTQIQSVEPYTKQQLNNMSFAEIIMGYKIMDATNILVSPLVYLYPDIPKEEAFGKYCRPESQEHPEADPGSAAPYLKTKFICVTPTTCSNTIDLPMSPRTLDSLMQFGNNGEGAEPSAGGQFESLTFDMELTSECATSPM

Series [5] concerns Hepatitis C virus. The series can be described thus: Antiviral activity against Hepatitis C virus infected in human Ava5 cells expressing EG(delta4AB)SEAP reporter gene assessed as decreased viral replication measured as SEAP activity by Phospha-Light assay. Format: functional, organism-based, Hepacivirus hominis. The procedure, abridged:
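Ava5-EG(Δ4AB)SEAP reporter cells seeded 6×10^3/well, after 24 h dosed with a concentration series. At 48 h medium replaced with fresh medium at same concentrations, incubated 24 h more. Secreted alkaline phosphatase in medium measured by chemiluminescent kit. EC50 from dose–response; three replicate wells, means ± SD.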

The subject of another series is Huh-7. Briefly: Cytotoxicity against Hepatitis C virus JFH-1 infected human HuH7 cells. The class given is cell-based.
The test system of series [6] is Hepatitis C virus. The series can be described thus: Antiviral activity against Hepatitis C virus infected in human Ava5 cells assessed as decreased NS3 protein level at 5 uM after 72 hrs by Western blotting. Format: functional, organism-based. As to conditions: Hepacivirus hominis. In short, it runs like this: as §1
Series [7] relates to Hepatitis C virus. Briefly: Antiviral activity against Hepatitis C virus JFH-1 infected in human Huh7 cells expressing G(delta4AB)SEAP reporter gene assessed as decreased NS3 protein level at 20 uM after 8 days by Western blotting. Format: functional, organism-based. As to conditions: Hepacivirus hominis, Huh-7. The procedure, abridged: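 Huh7-EG(Δ4B5A)SEAP cells seeded 5×10^4/well, incubated overnight, then infected with HCV JFH-1 (genotype 2a) at MOI 0.02 for 6 h. Unbound virus removed by medium replacement, then compound at 20 μM in basal medium for 7 days. Intracellular NS3 in lysates detected by Western blot.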

For series [8], the system named is Hepatitis C virus. The series can be described thus: Antiviral activity against Hepatitis C virus infected in human Ava5 cells assessed as decreased NS3 protein level at 5 uM after 72 hrs by Western blotting in presence of IFN-alpha. Format: functional, organism-based. As to conditions: Hepacivirus hominis. In short, it runs like this:
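Ava5 replicon cells given compound (5 μM) or IFN-α (5, 10, 50 IU/mL), alone and combined, for 72 h. BILN 2061 served as NS3/4A inhibitor positive control. Washed cells stored at -80 °C, then lysates Western blotted for NS3 with β-actin as internal standard.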

The nature of series [9]: Cytotoxicity against Hepatitis C virus infected human Ava5 cells assessed as cell viability after 5 days by MTS assay. Format: cell-based. As to conditions: ava5, 120 h. The procedure, abridged: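 Cells seeded, incubated overnight at 37 °C, 5% CO2, then medium replaced with compound-containing medium across a concentration range for five days. Viability by MTS colorimetric read at 490 nm after 2 h reagent incubation; ethanol as solvent control. Means ± SD.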
Background: Formazan colour is commonly taken as a measure of viable cells.

Series [10] is described as follows: Cytotoxicity against Hepatitis C virus infected human Ava5 cells assessed as cell viability after 5 days by MTS assay in presence of IFN-alpha. Format: cell-based. As to conditions: ava5, 120 h.
The target in series [11] is Signal transducer and activator of transcription 3 (Homo sapiens) (UniProt P40763). Briefly: Inhibition of STAT3 phosphorylation at Tyr 705 in human Ava5 cells after 72 hrs by Western blotting. Format: cell-based. In short, it runs like this: as §2

Turning to `COc1ccc2c(O[C@@H]3C[C@H]4C(=O)N[C@]5(C(=O)O)C[C@H]5/C=C\CCCCC[C@H](NC(=O)OC5CCCC5)C(=O)N4C3)cc(-c3csc(NC(C)C)n3)nc2c1`, the result in the series on Hepatitis C virus [1] was Active.

A word on the EC50: it is the concentration needed to bring the measured effect to its halfway point. For the compound `C[C@@H]1CC[C@@]2(OC1)O[C@H]1C[C@H]3[C@@H]4CC=C5C[C@@H](O)CC[C@]5(C)[C@H]4CC[C@]3(C)[C@H]1[C@@H]2C` [DISOGENIN], the Activity result was “Dose-dependent effect” with Hepatitis C virus [2]; “Dose-dependent effect” in the series on Hepatitis C virus [3]; “Dose-dependent effect” in the series with Hepatitis C virus [5] (Hepacivirus hominis); “Non-toxic” with Huh-7; “Non-toxic” in series [9]; “Non-toxic” in series [10]. The outcome in series [4] was inactive. Moreover, the EC50 in the series with Hepatitis C virus [5] is 3.8 µM. The outcome in the series on Hepatitis C virus [6], in the series on Hepatitis C virus [7] and in the series on Hepatitis C virus [8] was Active. In series [11], the inhibition result was “Dose-dependent effect”.
